Data on 19 compounds can be found in ChEMBL document CHEMBL4699576, “Oxidized Juncuenin B Analogues with Increased Antiproliferative Activity on Human Adherent Cell Lines: Semisynthesis and Biological Evaluation” (J Nat Prod, 2020).

For assay [1], the system named is NIH3T3. The assay is described as follows: Antiproliferative activity against mouse NIH/3T3 cells assessed as reduction in cell viability after 72 hrs by MTT assay. To be noted: NIH3T3, 72 h. In kind it is functional, cell-based. Put shortly: (§1)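 Cells were grown in MEM with 10% FBS, 1% nonessential amino acids and 1% penicillin–streptomycin–amphotericin B at 37 °C in humidified 5% CO2. They were seeded at 5000 cells/well and exposed to 0.1–30 μM compound for 72 h. MTT (5 mg/mL solution) was added for 4 h, and formazan was dissolved in DMSO and read at 545 nm against untreated cells. IC50 values came from normalized sigmoidal dose–response fits.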
On the technique in general: Formazan colour is commonly taken as a measure of viable cells.

In assay [2] the test system is HeLa. In words: Antiproliferative activity against human HeLa cells assessed as reduction in cell viability after 72 hrs by MTT assay. In kind it is functional, cell-based. The essentials:
as §1

Assay [3] concerns A2780. In words: Antiproliferative activity against human A2780 cells assessed as reduction in cell viability after 72 hrs by MTT assay. The class given is functional, cell-based. The conditions noted are these: A2780, 72 h. Put shortly: as §1
The subject of assay [4] is C-33-A. The assay is described as follows: Antiproliferative activity against human C33A cells assessed as reduction in cell viability after 72 hrs by MTT assay. The class given is functional, cell-based. The essentials: (§2)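 C33A cells were kept in MEM with 10% FBS, 1% nonessential amino acids and 1% penicillin–streptomycin–amphotericin B at 37 °C under 5% CO2. They were seeded at 10 000 cells/well and treated with 0.1–30 μM for 72 h. MTT (5 mg/mL solution) was added for 4 h, and formazan was dissolved in DMSO and read at 545 nm against untreated controls. IC50 values came from normalized sigmoidal curve fits.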

The subject of assay [5] is T47D. The assay is described as follows: Antiproliferative activity against human T47D cells assessed as reduction in cell viability after 72 hrs by MTT assay. The class given is functional, cell-based. The essentials: as §1
Assay [6] has as its system T47D. The assay is described as follows: Antiproliferative activity against human T47D cells assessed as reduction in cell viability at 0.1 to 30 uM after 72 hrs by MTT assay. In kind it is functional, cell-based. The conditions noted are these: dose microM 0.1-30, time 72.0 hrs. The essentials: as §1
The subject of assay [7] is SiHa. In words: Antiproliferative activity against human SiHa cells assessed as reduction in cell viability at 0.1 to 30 uM after 72 hrs by MTT assay. To be noted: dose microM 0.1-30, time 72.0 hrs. The class given is functional, cell-based. Put shortly: as §1
Assay [8] concerns MCF7. The assay is described as follows: Antiproliferative activity against human MCF7 cells assessed as reduction in cell viability at 0.1 to 30 uM after 72 hrs by MTT assay. The conditions noted are these: dose microM 0.1-30, time 72.0 hrs.
Assay [9] deals with HeLa. In words: Antiproliferative activity against human HeLa cells assessed as reduction in cell viability at 0.1 to 30 uM after 72 hrs by MTT assay. The conditions noted are these: dose microM 0.1-30, time 72.0 hrs.
For assay [10], the system named is A2780. In words: Antiproliferative activity against human A2780 cells assessed as reduction in cell viability at 0.1 to 30 uM after 72 hrs by MTT assay. The class given is functional, cell-based. To be noted: dose microM 0.1-30, time 72.0 hrs. Put shortly:
as §1

The subject of assay [11] is NIH3T3. The assay is described as follows: Antiproliferative activity against mouse NIH/3T3 cells assessed as reduction in cell viability at 0.1 to 30 uM after 72 hrs by MTT assay. The class given is functional, cell-based. To be noted: dose microM 0.1-30, time 72.0 hrs. Put shortly: as §1
Assay [12] relates to C-33-A. The assay is described as follows: Antiproliferative activity against human C33A cells assessed as reduction in cell viability at 0.1 to 30 uM after 72 hrs by MTT assay. In kind it is functional, cell-based. To be noted: dose microM 0.1-30, time 72.0 hrs. The essentials:
as §2

For assay [13], the system named is MDA-MB-231. In words: Antiproliferative activity against human MDA-MB-231 cells assessed as reduction in cell viability after 72 hrs by MTT assay. In kind it is functional, cell-based. The conditions noted are these: MDA-MB-231, 72 h.
Assay [14] relates to MCF7. In words: Antiproliferative activity against human MCF7 cells assessed as reduction in cell viability after 72 hrs by MTT assay. In kind it is functional, cell-based. The conditions noted are these: MCF7, 72 h. The essentials:
as §1

The nature of assay [15]: Selectivity ratio of IC50 for antiproliferative activity against human T47D cells to IC50 for antiproliferative activity against human MCF7 cells. The class given is functional.
The test system of assay [16] is SGC-7901. The assay is described as follows: Antiproliferative activity against human SGC-7901 cells assessed as reduction in cell viability after 48 hrs by Alamar Blue assay. To be noted: SGC-7901, 48 h. The class given is functional, cell-based. On the technique in general: Resazurin is reduced to fluorescent resorufin, in cell work by metabolically active cells.

For assay [17], the system named is AGS. The assay is described as follows: Antiproliferative activity against human AGS cells assessed as reduction in cell viability after 48 hrs by Alamar Blue assay. In kind it is functional, cell-based.
Assay [18] has as its system SiHa. In words: Antiproliferative activity against human SiHa cells assessed as reduction in cell viability after 72 hrs by MTT assay. The class given is functional, cell-based. The essentials: as §1

Activity calls are given as the source filed them. The calls are words filed in the database; no cut-off is given here.

On to `C=CC1=C(C)C(=O)C=C2c3ccc(O)c(C)c3CC[C@@]21OCC`, for which the concentration for half-maximal inhibition (IC50) (as a rule, the concentration at which inhibition is half-maximal) is more than 30 µM in assay [1]; 3.7 µM in [2]; 2.8 µM in assay [3]; 4.9 µM in assay [4]; 8.8 µM in [5]. Further, the outcome in assay [6], in [8] and in assay [9] was Active. The result in assay [7] was inactive.

Regarding `C=CC1=C2CCc3c(ccc(O)c3C)C2=CC(=O)C1(C)OCC` (racemic), the result in assay [10], in assay [11], in [12], in assay [8] and in assay [9] was inactive.

Turning to `C=CC1=C(C)C(=O)C=C2c3ccc(O)c(C)c3CC[C@]21OCC`, the result in [10], in assay [12], in assay [7] and in [9] was inactive.

In the case of `C=CC1=C(C)C(=O)C=C2C3(OC)C=CC(=O)C(C)=C3CCC21OC` (racemic; 2b), the result in assay [10], in assay [11], in assay [12], in assay [8] and in assay [9] was inactive.

On to `C=Cc1c(C)c(O)cc2c1CCc1c-2ccc(O)c1C`, for which the concentration for half-maximal inhibition (IC50) in [1] is more than 30 µM; in assay [13] it was 9.4 µM; in assay [14] it was 11.7 µM; in assay [2], 2.9 µM; in assay [3] it was 7.3 µM. Also, the “Ratio IC50” value in assay [15] turned out to be 2.5.

Consider `C=Cc1c(C)c(O)cc2c3c(ccc12)C(C)(OCC)C(=O)C=C3` (racemic), for which the result in assay [10], in [11], in assay [12], in assay [8] and in [9] was inactive.

On to `C=CC1=C(C)C(=O)C(OCCCC)(OCCCC)c2c1ccc1c2C=CC(=O)C1(C)OCCCC` (racemic), for which the outcome in assay [10], in assay [11], in assay [12], in assay [8] and in assay [9] was inactive.

Take `C=CC1=C(C)C(=O)C=C2C3(OC)C=CC(=O)C(C)=C3CCC21OC` (racemic; 2a): the result in assay [10], in assay [11], in assay [12], in assay [8] and in assay [9] was inactive.

As for `C=Cc1cc(O)cc2ccc3c(C)c(O)ccc3c12`, the values for the half-inhibitory concentration (IC50) in assay [16] and in [17] were 35.9 µM and 32.9 µM, respectively.

Turning to `C=CC1=C(C)C(=O)C=C2C3(OCC)C=CC(=O)C(C)=C3CCC21OCC` (racemic), the outcome in assay [10], in assay [11], in [12], in assay [8] and in [9] was inactive.

Consider `C=CC1=C(C)C(=O)C=C2C3=C(CC[C@]21OC)[C@](C)(OC)C(=O)C=C3` (stereo in doubt), for which the IC50 in assay [5] turned out to be 15 µM; in assay [18], 20 µM.

Take `C=CC1=C(C)C(=O)C=C2C3=C(CC[C@@]21OC)[C@@](C)(OC)C(=O)C=C3` (stereo in doubt): the IC50 in [5] is 15 µM; in assay [18], 20 µM.

On to `C=CC1=C(C)C(=O)C=C2C3=C(CC[C@@]21OC)[C@](C)(OC)C(=O)C=C3` (stereo in doubt), for which the IC50 in assay [1] is 21.6 µM; in [3], 7.7 µM; in assay [4], 5.3 µM; in assay [5], 15 µM; in [18] it was 20 µM. Further, the outcome in [6] and in [9] was Active.

For the compound `C=CC1=C(C)C(=O)C=C2C3=C(CCC21OCC)C(C)(OCC)C(=O)C=C3` (racemic; 6a), the result in assay [10], in assay [11], in [12], in assay [8] and in assay [9] was Active.

Take `C=CC1=C(C)C(=O)C=C2C3=C(CCC21OCC)C(C)(OCC)C(=O)C=C3` (racemic; 6b): the result in assay [10], in assay [11], in assay [12], in [8] and in assay [9] was Active.

In the case of `C=CC1=C(C)C(=O)C=C2c3ccc(O)c(C)c3CC[C@@]21OC`, the half-inhibitory concentration (IC50) in assay [1] came to 25.8 µM; in assay [14], 6.2 µM; in assay [2] it was 0.9 µM; in assay [3], 8.7 µM; in [4] it was 5.3 µM. For the same compound, the outcome in assay [6] and in assay [9] was Active.

Take `C=Cc1c(C)c(O)c(OC)c2c3c(ccc12)C(C)(OC)C(=O)C=C3` (racemic): the result in assay [10], in [11], in assay [12], in [8] and in [9] was inactive.

As to `C=CC1=C(C)C(=O)C=C2C3=C(CC[C@]21OC)[C@@](C)(OC)C(=O)C=C3` (stereo in doubt), the IC50 is more than 30 µM in assay [1], 15 µM in [5] and 20 µM in assay [18].

`C=CC1=C(C)C(=O)C=C2c3ccc(O)c(C)c3CC[C@]21OC`: the result in [10], in assay [12], in [8] and in assay [9] was inactive.
